From ChEMBL document CHEMBL3044834, “Novel protoporphyrinogen oxidase inhibitors: 3H-pyrazolo[3,4-d][1,2,3]triazin-4-one derivatives” (J Agric Food Chem, 2008)

Legend:
Type in all cases: functional
Digitaria sanguinalis [1] = assay: Herbicidal activity against Digitaria sanguinalis (hairy crabgrass) assessed as inhibition of fresh weed plant weight at 187.5 g/ha using post-emergence treatment protocol
Outline: (§1)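 Test compounds made up as emulsions by dissolving in 100 µL N,N-dimethylformamide, then adding a little Tween 20 and water. For post-emergence, weed seedlings at one leaf and one stem were sprayed at the same rates as the pre-emergence test. Fresh weight was recorded 15 days after treatment and expressed as percent inhibition versus controls. All treatments were run in triplicate.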

Digitaria sanguinalis [2] = assay: Herbicidal activity against Digitaria sanguinalis (hairy crabgrass) assessed as inhibition of fresh weed plant weight at 375 g/ha using post-emergence treatment protocol; outline: as §1
Amaranthus retroflexus [3] = assay: Herbicidal activity against Amaranthus retroflexus assessed as inhibition of fresh weed plant weight at 1500 g/ha using post-emergence treatment protocol; outline: as §1
[4] = system: Brassica rapa subsp. oleifera; assay: Herbicidal activity against Brassica rapa subsp. oleifera assessed as inhibition of fresh weed plant weight at 375 g/ha using pre-emergence treatment protocol
Digitaria sanguinalis [5] = assay: Herbicidal activity against Digitaria sanguinalis (hairy crabgrass) assessed as inhibition of fresh weed plant weight at 1500 g/ha using pre-emergence treatment protocol
Amaranthus retroflexus [6] = assay: Herbicidal activity against Amaranthus retroflexus assessed as inhibition of fresh weed plant weight at 93.75 g/ha using pre-emergence treatment protocol
Echinochloa crus-galli [7] = assay: Herbicidal activity against Echinochloa crus-galli (barnyard grass) assessed as inhibition of fresh weed plant weight at 187.5 g/ha using post-emergence treatment protocol; outline: as §1
Amaranthus retroflexus [8] = assay: Herbicidal activity against Amaranthus retroflexus assessed as inhibition of fresh weed plant weight at 187.5 g/ha using pre-emergence treatment protocol
Echinochloa crus-galli [9] = assay: Herbicidal activity against Echinochloa crus-galli (barnyard grass) assessed as inhibition of fresh weed plant weight at 93.75 g/ha using post-emergence treatment protocol; outline: as §1
Echinochloa crus-galli [10] = assay: Herbicidal activity against Echinochloa crus-galli (barnyard grass) assessed as inhibition of fresh weed plant weight at 187.5 g/ha using pre-emergence treatment protocol; outline: as §1
Digitaria sanguinalis [11] = assay: Herbicidal activity against Digitaria sanguinalis (hairy crabgrass) assessed as inhibition of fresh weed plant weight at 93.75 g/ha using post-emergence treatment protocol; outline: as §1
Amaranthus retroflexus [12] = assay: Herbicidal activity against Amaranthus retroflexus assessed as inhibition of fresh weed plant weight at 187.5 g/ha using post-emergence treatment protocol; outline: as §1
Digitaria sanguinalis [13] = assay: Herbicidal activity against Digitaria sanguinalis (hairy crabgrass) assessed as inhibition of fresh weed plant weight at 750 g/ha using post-emergence treatment protocol; outline: as §1
Echinochloa crus-galli [14] = assay: Herbicidal activity against Echinochloa crus-galli (barnyard grass) assessed as inhibition of fresh weed plant weight at 1500 g/ha using post-emergence treatment protocol; outline: as §1
[15] = system: Brassica rapa subsp. oleifera; assay: Herbicidal activity against Brassica rapa subsp. oleifera assessed as inhibition of fresh weed plant weight at 187.5 g/ha using pre-emergence treatment protocol
[16] = system: Brassica rapa subsp. oleifera; assay: Herbicidal activity against Brassica rapa subsp. oleifera assessed as inhibition of fresh weed plant weight at 375 g/ha using post-emergence treatment protocol; outline: as §1
Amaranthus retroflexus [17] = assay: Herbicidal activity against Amaranthus retroflexus assessed as inhibition of fresh weed plant weight at 93.75 g/ha using post-emergence treatment protocol; outline: as §1
Echinochloa crus-galli [18] = assay: Herbicidal activity against Echinochloa crus-galli (barnyard grass) assessed as inhibition of fresh weed plant weight at 93.75 g/ha using pre-emergence treatment protocol
Echinochloa crus-galli [19] = assay: Herbicidal activity against Echinochloa crus-galli (barnyard grass) assessed as inhibition of fresh weed plant weight at 750 g/ha using pre-emergence treatment protocol
[20] = system: Brassica rapa subsp. oleifera; assay: Herbicidal activity against Brassica rapa subsp. oleifera assessed as inhibition of fresh weed plant weight at 1500 g/ha using pre-emergence treatment protocol
Digitaria sanguinalis [21] = assay: Herbicidal activity against Digitaria sanguinalis (hairy crabgrass) assessed as inhibition of fresh weed plant weight at 187.5 g/ha using pre-emergence treatment protocol
Digitaria sanguinalis [22] = assay: Herbicidal activity against Digitaria sanguinalis (hairy crabgrass) assessed as inhibition of fresh weed plant weight at 375 g/ha using pre-emergence treatment protocol
[23] = system: Brassica rapa subsp. oleifera; assay: Herbicidal activity against Brassica rapa subsp. oleifera assessed as inhibition of fresh weed plant weight at 1500 g/ha using post-emergence treatment protocol; outline: as §1
[24] = system: Brassica rapa subsp. oleifera; assay: Herbicidal activity against Brassica rapa subsp. oleifera assessed as inhibition of fresh weed plant weight at 750 g/ha using pre-emergence treatment protocol
Echinochloa crus-galli [25] = assay: Herbicidal activity against Echinochloa crus-galli (barnyard grass) assessed as inhibition of fresh weed plant weight at 750 g/ha using post-emergence treatment protocol; outline: as §1
Echinochloa crus-galli [26] = assay: Herbicidal activity against Echinochloa crus-galli (barnyard grass) assessed as inhibition of fresh weed plant weight at 375 g/ha using post-emergence treatment protocol; outline: as §1
Digitaria sanguinalis [27] = assay: Herbicidal activity against Digitaria sanguinalis (hairy crabgrass) assessed as inhibition of fresh weed plant weight at 750 g/ha using pre-emergence treatment protocol
[28] = system: Brassica rapa subsp. oleifera; assay: Herbicidal activity against Brassica rapa subsp. oleifera assessed as inhibition of fresh weed plant weight at 187.5 g/ha using post-emergence treatment protocol; outline: as §1
Digitaria sanguinalis [29] = assay: Herbicidal activity against Digitaria sanguinalis (hairy crabgrass) assessed as inhibition of fresh weed plant weight at 93.75 g/ha using pre-emergence treatment protocol
[30] = system: Brassica rapa subsp. oleifera; assay: Herbicidal activity against Brassica rapa subsp. oleifera assessed as inhibition of fresh weed plant weight at 93.75 g/ha using pre-emergence treatment protocol
Amaranthus retroflexus [31] = assay: Herbicidal activity against Amaranthus retroflexus assessed as inhibition of fresh weed plant weight at 375 g/ha using pre-emergence treatment protocol
[32] = system: Brassica rapa subsp. oleifera; assay: Herbicidal activity against Brassica rapa subsp. oleifera assessed as inhibition of fresh weed plant weight at 93.75 g/ha using post-emergence treatment protocol; outline: as §1
Echinochloa crus-galli [33] = assay: Herbicidal activity against Echinochloa crus-galli (barnyard grass) assessed as inhibition of fresh weed plant weight at 375 g/ha using pre-emergence treatment protocol; outline: as §1
Amaranthus retroflexus [34] = assay: Herbicidal activity against Amaranthus retroflexus assessed as inhibition of fresh weed plant weight at 750 g/ha using pre-emergence treatment protocol; outline: as §1
Amaranthus retroflexus [35] = assay: Herbicidal activity against Amaranthus retroflexus assessed as inhibition of fresh weed plant weight at 375 g/ha using post-emergence treatment protocol; outline: as §1
Amaranthus retroflexus [36] = assay: Herbicidal activity against Amaranthus retroflexus assessed as inhibition of fresh weed plant weight at 1500 g/ha using pre-emergence treatment protocol
[37] = system: Brassica rapa subsp. oleifera; assay: Herbicidal activity against Brassica rapa subsp. oleifera assessed as inhibition of fresh weed plant weight at 750 g/ha using post-emergence treatment protocol; outline: as §1
Amaranthus retroflexus [38] = assay: Herbicidal activity against Amaranthus retroflexus assessed as inhibition of fresh weed plant weight at 750 g/ha using post-emergence treatment protocol; outline: as §1
Digitaria sanguinalis [39] = assay: Herbicidal activity against Digitaria sanguinalis (hairy crabgrass) assessed as inhibition of fresh weed plant weight at 1500 g/ha using post-emergence treatment protocol; outline: as §1
Echinochloa crus-galli [40] = assay: Herbicidal activity against Echinochloa crus-galli (barnyard grass) assessed as inhibition of fresh weed plant weight at 1500 g/ha using pre-emergence treatment protocol

Row | Compound | inhibition at 1500 g/ha (Amaranthus retroflexus [3]) [%] | inhibition at 375 g/ha [4] [%] | inhibition at 1500 g/ha (Digitaria sanguinalis [5]) [%] | inhibition at 187.5 g/ha (Amaranthus retroflexus [8]) [%] | inhibition at 187.5 g/ha (Echinochloa crus-galli [10]) [%] | inhibition at 1500 g/ha (Echinochloa crus-galli [14]) [%] | inhibition at 187.5 g/ha [15] [%] | inhibition at 750 g/ha (Echinochloa crus-galli [19]) [%] | inhibition at 1500 g/ha [20] [%] | inhibition at 187.5 g/ha (Digitaria sanguinalis [21]) [%] | inhibition at 375 g/ha (Digitaria sanguinalis [22]) [%] | inhibition at 1500 g/ha [23] [%] | inhibition at 750 g/ha [24] [%] | inhibition at 750 g/ha (Digitaria sanguinalis [27]) [%] | inhibition at 375 g/ha (Amaranthus retroflexus [31]) [%] | inhibition at 375 g/ha (Echinochloa crus-galli [33]) [%] | inhibition at 750 g/ha (Amaranthus retroflexus [34]) [%] | inhibition at 1500 g/ha (Amaranthus retroflexus [36]) [%] | inhibition at 1500 g/ha (Digitaria sanguinalis [39]) [%] | inhibition at 1500 g/ha (Echinochloa crus-galli [40]) [%] | further results
1 | C=CCN1C(=O)COc2cc(F)c(-n3nnc4nn(CC=C)cc4c3=O)cc21 | 100 | 100 | 90 | 100 | 18.2 | 30.8 | 95.9 | 89.7 | 100 | 16.3 | 40.8 | 95.6 | 100 | 75.5 | 100 | 27.9 | 100 | 100 | 0 | 100 | inhibition at 187.5 g/ha (Digitaria sanguinalis [1]): 0%; inhibition at 375 g/ha (Digitaria sanguinalis [2]): 0%; inhibition at 93.75 g/ha (Amaranthus retroflexus [6]): 100%; inhibition at 187.5 g/ha (Echinochloa crus-galli [7]): 2.8%; inhibition at 93.75 g/ha (Echinochloa crus-galli [9]): 0%; inhibition at 93.75 g/ha (Digitaria sanguinalis [11]): 0%; inhibition at 187.5 g/ha (Amaranthus retroflexus [12]): 45.5%; inhibition at 750 g/ha (Digitaria sanguinalis [13]): 0%; inhibition at 375 g/ha [16]: 60.8%; inhibition at 93.75 g/ha (Amaranthus retroflexus [17]): 28.9%; inhibition at 93.75 g/ha (Echinochloa crus-galli [18]): 8.2%; inhibition at 750 g/ha (Echinochloa crus-galli [25]): 18.1%; inhibition at 375 g/ha (Echinochloa crus-galli [26]): 17.2%; inhibition at 187.5 g/ha [28]: 12.3%; inhibition at 93.75 g/ha (Digitaria sanguinalis [29]): 6.1%; inhibition at 93.75 g/ha [30]: 51.2%; inhibition at 93.75 g/ha [32]: 10.2%; inhibition at 375 g/ha (Amaranthus retroflexus [35]): 83.5%; inhibition at 750 g/ha [37]: 88.5%; inhibition at 750 g/ha (Amaranthus retroflexus [38]): 100%
2 | C#CCN1C(=O)COc2cc(F)c(-n3nnc4c(cnn4C)c3=O)cc21 | 71.8 | 95.6 | 100 | 66 | 48.4 | 58.4 | 77.7 | 100 | 98.8 | 80 | 100 | 45.6 | 97.1 | 100 | 96.3 | 94.8 | 100 | 100 | 39.2 | 100 | inhibition at 93.75 g/ha (Amaranthus retroflexus [6]): 60.2%; inhibition at 93.75 g/ha (Echinochloa crus-galli [18]): 47.1%; inhibition at 93.75 g/ha (Digitaria sanguinalis [29]): 26.8%; inhibition at 93.75 g/ha [30]: 47.3%
3 | CCCN1C(=O)COc2cc(F)c(-n3nnc4c(cnn4C)c3=O)cc21 | 54.1 | 57.1 | 94.1 | 89.5 | 28.4 | 46.9 | 38.5 | 91.2 | 100 | 14.2 | 65.4 | 20.5 | 79.9 | 87.8 | 93.2 | 69.6 | 95.3 | 100 | 47.5 | 94.8 | inhibition at 93.75 g/ha (Amaranthus retroflexus [6]): 83.8%; inhibition at 93.75 g/ha (Echinochloa crus-galli [18]): 0%; inhibition at 93.75 g/ha (Digitaria sanguinalis [29]): 3.9%; inhibition at 93.75 g/ha [30]: 32.2%
4 | C#CCOc1cc(-n2nnc3c(cnn3CC=C)c2=O)c(F)cc1Cl | 88.6 | 0 | 37.4 | 21.3 | 0 | 38.3 | 0 | 0 | 7.4 | 6.5 | 13 | 18.5 | 0 | 17.4 | 27.9 | 0 | 41 | 87 | 41.3 | 0 | inhibition at 187.5 g/ha (Digitaria sanguinalis [1]): 0%; inhibition at 375 g/ha (Digitaria sanguinalis [2]): 0%; inhibition at 187.5 g/ha (Echinochloa crus-galli [7]): 7.3%; inhibition at 187.5 g/ha (Amaranthus retroflexus [12]): 7.3%; inhibition at 750 g/ha (Digitaria sanguinalis [13]): 19.4%; inhibition at 375 g/ha [16]: 3.4%; inhibition at 750 g/ha (Echinochloa crus-galli [25]): 17.1%; inhibition at 375 g/ha (Echinochloa crus-galli [26]): 11.2%; inhibition at 187.5 g/ha [28]: 0%; inhibition at 375 g/ha (Amaranthus retroflexus [35]): 12.2%; inhibition at 750 g/ha [37]: 7.4%; inhibition at 750 g/ha (Amaranthus retroflexus [38]): 41.5%
